The text below walks through data of ChEMBL document CHEMBL1255430, “Kinetic parameters of efflux of penicillins by the multidrug efflux transporter AcrAB-TolC of Escherichia coli” (Antimicrob Agents Chemother, 2010).

As a reminder, the logP is the decadic logarithm of the partition coefficient of the neutral form, usually between octanol and water. A low value points to a more hydrophilic compound. For orientation: MIC means the least concentration at which growth counts as inhibited. Lower therefore signals inhibition by little substance. For orientation: Km means the substrate concentration at which the rate is half of its maximum.

A short description of data set [1]: Lipophilicity, log P of the compound. In kind it is physicochemical. Conditions: octanol/water.
Data set [2] relates to Escherichia coli. As to the kind of experiment: Antimicrobial activity against Escherichia coli HN1157/pHSG576oxa7 assessed as minimal drug concentration. In kind it is functional. An outline of the steps: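 The inoculum was grown overnight in modified LB broth with 10 μg/ml chloramphenicol to keep the plasmid, diluted to OD660 0.1 and streaked across the gradient. Plates were read after overnight incubation at 30°C.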

Data set [3] relates to Escherichia coli. As to the kind of experiment: Antimicrobial activity against Escherichia coli HN1157/pHSG576oxa7. In kind it is functional.
Data set [4] in a line: Permeability across Escherichia coli HN1157/pHSG576oxa7 assessed as permeability coefficient in presence of proton uncoupler carbonyl cyanide meta-chlorophenylhydrazone. In kind it is ADME, organism-based. The following applies: not told, read-out: permeability.
The test system of data set [5] is Escherichia coli. Conditions: HN1157.
Substrate in data set [6]: CC1(C)S[C@@H]2[C@H](NC(=O)COc3ccccc3)C(=O)N2[C@H]1C(=O)O
The experiment in a line: (§1) Activity at Escherichia coli isolate 7181 beta-lactamase OXA-7. An outline of the steps:
(§2)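 Crude sonicates of E. coli HN1157 carrying low-copy pHSG576oxa7, grown 14 h at 30°C in modified LB with 10 μg/ml chloramphenicol (plus 0.1% glucose for some substrates). Extract equals OD600 0.025 cells (9.38 μg dry weight/ml) in 50 mM potassium phosphate, pH 7.0, 5 mM MgCl2. Penicillin hydrolysis stopped with TCA at 2 min. Microiodometric OD592 read after 30 min, minus a zero-time TCA blank. Km and Vmax expressed per mg cell dry weight.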

Substrate in data set [7]: CC1(C)S[C@@H]2[C@H](NC(=O)[C@H](NC(=O)N3CCN(S(C)(=O)=O)C3=O)c3ccccc3)C(=O)N2[C@H]1C(=O)O
The description is as §1. In outline: as §2

Substrate in data set [8]: CC1(C)S[C@@H]2[C@H](NC(=O)[C@H](NC(=O)N3CCNC3=O)c3ccccc3)C(=O)N2[C@H]1C(=O)O
The data set is described as §1. In outline:
as §2

Substrate in data set [9]: CCN1CCN(C(=O)N[C@@H](C(=O)N[C@@H]2C(=O)N3[C@@H]2SC(C)(C)[C@@H]3C(=O)O)c2ccccc2)C(=O)C1=O
The description is as §1. In outline:
as §2

Substrate in data set [10]: Cc1onc(-c2c(Cl)cccc2Cl)c1C(=O)N[C@@H]1C(=O)N2[C@@H]1SC(C)(C)[C@@H]2C(=O)O
Described as §1. In outline: as §2

Substrate in data set [11]: Cc1onc(-c2ccccc2)c1C(=O)N[C@@H]1C(=O)N2[C@@H]1SC(C)(C)[C@@H]2C(=O)O
The data set is described as §1. In outline: as §2

Substrate in data set [12]: Cc1onc(-c2ccccc2Cl)c1C(=O)N[C@@H]1C(=O)N2[C@@H]1SC(C)(C)[C@@H]2C(=O)O
Described as §1. An outline of the steps: as §2

Values after ≈ are worked out from the molar mass of the structure shown.

Turning to `CC1(C)S[C@@H]2[C@H](NC(=O)[C@H](N)c3ccccc3)C(=O)N2[C@H]1C(=O)O` [AMPICILLIN], the logP in data set [1] is -1.03. For the same molecule, the Activity with Escherichia coli [2] is 2.9 µM. The molecule also displayed an MIC in the data set with Escherichia coli [3] of 39 µg/mL (≈ 112 µM).
`CC1(C)S[C@@H]2[C@H](NC(=O)[C@H](NC(=O)N3CCNC3=O)c3ccccc3)C(=O)N2[C@H]1C(=O)O` [AZLOCILLIN]: the Papp in data set [4] amounted to 40 ×10⁻⁶ cm/s. In data set [1], this molecule showed a logP of 0.71. In addition, the Activity in the data set with Escherichia coli [2] came to 1.3 µM. Moreover, in the data set with Escherichia coli [3], inhibition of growth (MIC) required 44 µg/mL (≈ 95.3 µM). In the data set with Escherichia coli [5], the K0.5 stood at 1.06 µM.
As to `Cc1onc(-c2ccccc2Cl)c1C(=O)N[C@@H]1C(=O)N2[C@@H]1SC(C)(C)[C@@H]2C(=O)O` [CLOXACILLIN], the Papp in data set [4] amounted to 60 ×10⁻⁶ cm/s. In addition, the logP in data set [1] worked out at 2.8. Also, the Activity in the data set on Escherichia coli [2] worked out at 11 µM. The MIC in the data set with Escherichia coli [3] is 295 µg/mL (≈ 677 µM). In addition, the K0.5 in the data set with Escherichia coli [5] was found to be 0.91 µM.
The corresponding values for `Cc1onc(-c2c(Cl)cccc2Cl)c1C(=O)N[C@@H]1C(=O)N2[C@@H]1SC(C)(C)[C@@H]2C(=O)O` [DICLOXACILLIN] are 60 ×10⁻⁶ cm/s, 3.4, 39 µM, 560 µg/mL (≈ 1190 µM) and 0.53 µM.
The corresponding values for `CC1(C)S[C@@H]2[C@H](NC(=O)[C@H](NC(=O)N3CCN(S(C)(=O)=O)C3=O)c3ccccc3)C(=O)N2[C@H]1C(=O)O` [MEZLOCILLIN] are 50 ×10⁻⁶ cm/s, 0.67, 1.1 µM, 30 µg/mL (≈ 55.6 µM) and 1.08 µM.
For `Cc1onc(-c2ccccc2)c1C(=O)N[C@@H]1C(=O)N2[C@@H]1SC(C)(C)[C@@H]2C(=O)O` [OXACILLIN] the same measures were 60 ×10⁻⁶ cm/s, 2.1, 12 µM, 282 µg/mL (≈ 702 µM) and 0.97 µM.
For `CC1(C)S[C@@H]2[C@H](NC(=O)COc3ccccc3)C(=O)N2[C@H]1C(=O)O` [PENICILLIN V], the Papp in [4] was 70 ×10⁻⁶ cm/s. The molecule further came in with a logP in [1] of 1.54. Further, the Activity with Escherichia coli [2] is 33 µM. This molecule had an MIC in the data set with Escherichia coli [3] of 178 µg/mL (≈ 508 µM). In addition, in the data set on Escherichia coli [5], the K0.5 is 0.82 µM.
The corresponding values for `CCN1CCN(C(=O)N[C@@H](C(=O)N[C@@H]2C(=O)N3[C@@H]2SC(C)(C)[C@@H]3C(=O)O)c2ccccc2)C(=O)C1=O` [PIPERACILLIN] are 30 ×10⁻⁶ cm/s, 0.45, 1.2 µM, 46 µg/mL (≈ 88.9 µM) and 1.06 µM.

B1: Beta-lactamase OXA-7 (Escherichia coli), P35695 (protein)
chain: MKTFAAYVITACLSSTALASSITENTFWNKEFSAEAVNGVFVLCKSSSKLACATNNLARASKEYLPASTFKIPNAIIGLETGVIKNEHQIFKWDGKPRAMKQWERDLSLRGAIQVSAVPVFQQIAREVGEVRMQKYLKKFSYGNQNISGGIDKFWLEGQLRISAVNQVEFLESLFLNKLSASKENQLIVKEALVTEAPEYLVHSKTGFSGVGTESNPGVAWWVGWVEKGAEVYFFAFNMDIDNENKLPLRKSIPTKIMASEGIIGG
Take B1: the Km came to 29 µM in data set [6]; 29 µM in [7]; 18 µM in data set [8]; 34 µM in data set [9]; 34 µM in data set [10]; 52 µM in data set [11]. Besides, in data set [12], the Km turned out to be 31 µM.
